Laboratory results taken from ChEMBL document CHEMBL1125638, “Design and conformational analysis of several highly potent bradykinin receptor antagonists” (J Med Chem, 1991).

Legend:
[1] = Displacement of [3H]bradykinin from bradykinin receptor in guinea pig ileal membrane; type: cell membranes, Cavia porcellus
SV-T2 = experiment: Binding affinity for bradykinin receptor of SV-T2 fibroblasts; type: functional, cell-based; settings: Mus musculus, read-out: pA2 (converted)
How it was run: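 Functional antagonism measured as pA2 against bradykinin-stimulated prostaglandin synthesis in SV-T2 fibroblasts, which express only B2 bradykinin receptors. Agonist activity was also checked in the same cells at concentrations up to 10 µM.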

[2] = Displacement of [3H]bradykinin from bradykinin receptor of guinea pig ileal membrane; Inactive; design: species or system Cavia porcellus

SMILES	Ki [1] [nM]	Ki [2]	Kb (SV-T2) [nM]
NC(N)=NCCC[C@@H](N)C(=O)N[C@@H](CCCN=C(N)N)C(=O)N1CCC[C@H]1C(=O)N1C[C@@H](O)C[C@H]1C(=O)NCC(=O)N[C@@H](Cc1cccs1)C(=O)N[C@@H](CO)C(=O)N1Cc2ccccc2C[C@@H]1C(=O)N1Cc2ccccc2C[C@H]1C(=O)N[C@@H](CCCN=C(N)N)C(=O)O	0.381	–	0.794
NC(N)=NCCC[C@@H](N)C(=O)N[C@@H](CCCN=C(N)N)C(=O)N1CCC[C@H]1C(=O)N1C[C@@H](O)C[C@H]1C(=O)NCC(=O)N[C@@H](Cc1cccs1)C(=O)N[C@@H](CO)C(=O)N1Cc2ccccc2C[C@@H]1C(=O)N1C2CCCC2C[C@H]1C(=O)N[C@@H](CCCN=C(N)N)C(=O)O (stereo partly specified)	0.176	–	0.398
NC(N)=NCCC[C@@H](N)C(=O)N[C@@H](CCCN=C(N)N)C(=O)N1CCC[C@H]1C(=O)N1C[C@H](O)C[C@H]1C(=O)NCC(=O)N[C@@H](Cc1ccccc1)C(=O)N[C@@H](CO)C(=O)N[C@H](Cc1ccccc1)C(=O)N[C@@H](Cc1ccccc1)C(=O)N[C@@H](CCCN=C(N)N)C(=O)O	26.8	–	6.31

Further lines, with some results ahead:

Ki [1] [nM]	Ki [2]	SMILES	Kb (SV-T2) [nM]
571	–	NC(N)=NCCC[C@@H](N)C(=O)N[C@@H](CCCN=C(N)N)C(=O)N1CCC[C@H]1C(=O)N1C[C@@H](O)C[C@H]1C(=O)NCC(=O)N[C@@H](Cc1cccs1)C(=O)N[C@@H](CO)C(=O)N1Cc2ccccc2C[C@@H]1C(=O)N1Cc2ccccc2C[C@@H]1C(=O)N[C@@H](CCCN=C(N)N)C(=O)O	2510
–	Not Active	NC(N)=NCCC[C@@H](N)C(=O)N[C@@H](CCCN=C(N)N)C(=O)N1CCC[C@H]1C(=O)N1C[C@@H](O)C[C@H]1C(=O)NCC(=O)N[C@@H](Cc1cccs1)C(=O)N[C@H]1CSSC[C@@H](C(=O)O)NC(=O)[C@H](CCCN=C(N)N)NC(=O)[C@H](Cc2ccccc2)NC(=O)[C@H]2Cc3ccccc3CN2C1=O	–
876	–	NC(N)=NCCC[C@@H](N)C(=O)N[C@@H](CCCN=C(N)N)C(=O)N1CCC[C@H]1C(=O)N1C[C@@H](O)C[C@H]1C(=O)NCC(=O)N[C@@H](Cc1cccs1)C(=O)N[C@H]1CSSC[C@@H](C(=O)N[C@@H](CCCN=C(N)N)C(=O)O)NC(=O)[C@H](Cc2ccccc2)NC(=O)[C@@H](Cc2ccccc2)NC1=O	3980
